Reference: ChEMBL document CHEMBL3045276, “Synthesis and biological activity of some novel trifluoromethyl-substituted 1,2,4-triazole and bis(1,2,4-triazole) Mannich bases containing piperazine rings” (2010)

Key:
Type in all cases: functional
Echinochloa crus-galli [1] = assay: Herbicidal activity against Echinochloa crus-galli (barnyard grass) assessed as inhibition of seedling growth at 10 ug/mL at 28 degC
Summary of the method: (§1)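 Ten barnyardgrass seeds placed in cup over glass beads and filter paper holding 5 mL aqueous test solution (emulsified if needed); germinated 65 h at 28 ± 1 °C under light. Mean above-ground seedling height per cup measured; inhibition percentage derived.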

[2] = tested on: Pseudoperonospora cubensis; assay: Fungicidal activity against Pseudoperonospora cubensis in cucumber plant two seed leaves stage assessed as control efficacy from disease indices at 500 ug/mL at 18 to 30 degC and above 80%RH relative to control; conditions: read-out: GI
Summary of the method: (§2)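 Cucumber seeds germinated (soaked 2 h in water at 50 °C, kept moist 24 h at 28 °C) and grown in 1:1 vermiculite/peat; two-seed-leaf plants sprayed at 500 μg/mL, then inoculated 2 h later by spraying conidial (C. cassiicola, A. citrullina, P. cubensis), bacterial (P. syringae) or mycelial (S. sclerotiorum) suspension. Held 18-30 °C, >80% RH; four repeats; control efficacy = (CK−PT)/CK×100 from disease indices once untreated plants fully symptomatic.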

Sclerotinia sclerotiorum = assay: Fungicidal activity against Sclerotinia sclerotiorum in cucumber plant two seed leaves stage assessed as control efficacy from disease indices at 500 ug/mL at 18 to 30 degC and above 80%RH relative to control; conditions: read-out: GI; summary of the method: as §2
[3] = tested on: Brassica rapa subsp. oleifera; assay: Herbicidal activity against Brassica rapa subsp. oleifera assessed as inhibition of root growth at 10 ug/mL at 28 degC
Summary of the method: (§3)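 Rape seeds soaked 4 h in distilled water, then 15 per 6 cm dish on filter paper wetted with 2 mL aqueous test solution (emulsified if needed); germinated 65 h at 28 ± 1 °C in darkness. Mean length of 10 roots per dish measured; percentage inhibition calculated against distilled-water check.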

Corynespora cassiicola = assay: Fungicidal activity against Corynespora cassiicola in cucumber plant two seed leaves stage assessed as control efficacy from disease indices at 500 ug/mL at 18 to 30 degC and above 80%RH relative to control; conditions: read-out: GI; summary of the method: as §2
Ascochyta = assay: Fungicidal activity against Ascochyta […] in cucumber plant two seed leaves stage assessed as control efficacy from disease indices at 500 ug/mL at 18 to 30 degC and above 80%RH relative to control; conditions: read-out: GI; summary of the method: as §2
[4] = tested on: Brassica rapa subsp. oleifera; assay: Herbicidal activity against Brassica rapa subsp. oleifera assessed as inhibition of root growth at 100 ug/mL at 28 degC; summary of the method: as §3
[5] = tested on: Pseudomonas amygdali pv. lachrymans; assay: Fungicidal activity against Pseudomonas syringae pv. lachrymans in cucumber plant two seed leaves stage assessed as control efficacy from disease indices at 500 ug/mL at 18 to 30 degC and above 80%RH relative to control; conditions: read-out: GI; summary of the method: as §2
Echinochloa crus-galli [6] = assay: Herbicidal activity against Echinochloa crus-galli (barnyard grass) assessed as inhibition of seedling growth at 100 ug/mL at 28 degC; summary of the method: as §1

Row | SMILES | inhibition at 10 µg/mL (Echinochloa crus-galli [1]) [%] | inhibition of growth at 500 µg/mL [2] [%] | inhibition of growth at 500 µg/mL (Sclerotinia sclerotiorum) [%] | inhibition at 10 µg/mL [3] [%] | inhibition of growth at 500 µg/mL (Corynespora cassiicola) [%] | inhibition of growth at 500 µg/mL (Ascochyta) [%] | inhibition at 100 µg/mL [4] [%] | inhibition of growth at 500 µg/mL [5] [%] | inhibition at 100 µg/mL (Echinochloa crus-galli [6]) [%]
1 | FC(F)(F)c1nn(CN2CCN(Cn3nc(C(F)(F)F)n(/N=C/c4ccccc4)c3=S)CC2)c(=S)n1/N=C/c1ccccc1 | 16.2 | 78.9 | 67.6 | 0 | 70.9 | 25.6 | 35.1 | 56.4 | 25.1
2 | Cc1ccc(/C=N/n2c(C(F)(F)F)nn(CN3CCN(Cn4nc(C(F)(F)F)n(/N=C/c5ccc(C)c(C)c5)c4=S)CC3)c2=S)cc1C | 1.5 | 78.7 | 32.7 | 0 | 67.4 | 26 | 27.4 | 36.7 | 28
3 | COc1ccc(/C=N/n2c(C(F)(F)F)nn(CN3CCN(Cn4nc(C(F)(F)F)n(/N=C/c5ccc(OC)cc5)c4=S)CC3)c2=S)cc1 | 5.5 | 84.5 | 62 | 0 | 44.1 | 89.7 | 29.5 | 55.6 | 25.5
4 | COc1ccc(/C=N/n2c(C(F)(F)F)nn(CN3CCN(c4nccc(C)n4)CC3)c2=S)cc1 | 15.3 | 72.5 | 50.9 | 0 | 52.8 | 67.7 | 30.3 | 30.6 | 34.3
5 | Cc1cc(C)nc(N2CCN(Cn3nc(C(F)(F)F)n(/N=C/c4ccc(C)c(C)c4)c3=S)CC2)n1 | 0 | 67.8 | 48.9 | 6 | 85.9 | 82.9 | 20.5 | 59.5 | 8.7
6 | Cc1ccnc(N2CCN(Cn3nc(C(F)(F)F)n(/N=C/c4ccc(C)c(C)c4)c3=S)CC2)n1 | 0 | 69.5 | 51.9 | 0 | 38.7 | 70 | 11.2 | 22 | 27.8
7 | FC(F)(F)c1nn(CN2CCN(c3ncccn3)CC2)c(=S)n1/N=C/c1ccccc1 | 0 | 66.3 | 41.7 | 49.2 | 56.2 | 37.1 | 66.8 | 55.8 | 0
8 | CC(C)NC(=O)N1CC(=O)N(c2cc(Cl)cc(Cl)c2)C1=O [IPRODIONE] |  | 55.9 | 97.8 |  | 53.5 | 98.4 |  | 38.5 | 
9 | Fc1ccccc1/C=N/n1c(C(F)(F)F)nn(CN2CCN(Cn3nc(C(F)(F)F)n(/N=C/c4ccccc4F)c3=S)CC2)c1=S | 10.7 | 79.9 | 25.9 | 0 | 84.7 | 86.5 | 4.3 | 6.8 | 26.6
10 | Cc1cc(C)nc(N2CCN(Cn3nc(C(F)(F)F)n(/N=C/c4ccccc4F)c3=S)CC2)n1 | 17.1 | 79.2 | 72 | 67.1 | 78.7 | 83.5 | 72.4 | 56.1 | 33.2
11 | COc1ccc(/C=N/n2c(C(F)(F)F)nn(CN3CCN(c4nc(C)cc(C)n4)CC3)c2=S)cc1 | 0 | 87.3 | 62.6 | 30.6 | 83.7 | 87.6 | 67.7 | 50.3 | 29.5
12 | COc1ccc(/C=N/n2c(C(F)(F)F)nn(CN3CCN(c4ncccn4)CC3)c2=S)cc1 | 0 | 79.5 | 75.3 | 53.5 | 73.4 | 73.4 | 78.8 | 68.1 | 18.6
13 | Cc1ccnc(N2CCN(Cn3nc(C(F)(F)F)n(/N=C/c4ccc(Cl)cc4)c3=S)CC2)n1 | 10.2 | 91.2 | 70.3 | 0 | 71.1 | 61.3 | 68.6 | 21.1 | 96.7
14 | Cc1cc(C)nc(N2CCN(Cn3nc(C(F)(F)F)n(/N=C/c4ccccc4[N+](=O)[O-])c3=S)CC2)n1 | 0 | 77.2 | 39.3 | 0 | 87.8 | 88.4 | 11.2 | 46.5 | 10.2
15 | Cc1cc(C)nc(N2CCN(Cn3nc(C(F)(F)F)n(/N=C/c4ccccc4)c3=S)CC2)n1 | 0 | 74.1 | 48 | 36.9 | 22.1 | 61.5 | 71.1 | 55 | 9.8
16 | COC(=O)NC(=S)Nc1ccccc1NC(=S)NC(=O)OC [THIOPHANATE METHYL] |  | 68.7 | 83.4 |  | 78.8 | 100 |  | 54.2 | 
17 | Cc1ccnc(N2CCN(Cn3nc(C(F)(F)F)n(/N=C/c4ccccc4F)c3=S)CC2)n1 | 0 | 75.5 | 52.2 | 0 | -5.3 | 57.8 | 24.4 | 62.3 | 8
18 | Cc1cc(C)nc(N2CCN(Cn3nc(C(F)(F)F)n(/N=C/c4ccc(Cl)cc4)c3=S)CC2)n1 | 12.3 | 91.6 | 38 | 9.5 | 94.4 | 62.8 | 88.5 | 61.5 | 36.6
19 | COc1ccc(C(=CC(=O)N2CCOCC2)c2ccc(Cl)cc2)cc1OC [DIMETHOMORPH] |  | 83.8 | 98.4 |  | 95.3 | 98.4 |  | 14 | 
20 | COc1nc(C)nc(NC(=O)NS(=O)(=O)c2ccccc2Cl)n1 [CHLORSULFURON] | 8.2 |  |  | 76 |  |  | 80.4 |  | 29.9
21 | Cc1ccnc(N2CCN(Cn3nc(C(F)(F)F)n(/N=C/c4ccccc4[N+](=O)[O-])c3=S)CC2)n1 | 11.5 | 76.8 | 32.8 | 0 | 73.8 | 44.3 | 0 | 44.5 | 33.9
22 | Cc1ccnc(N2CCN(Cn3nc(C(F)(F)F)n(/N=C/c4ccccc4)c3=S)CC2)n1 | 8.7 | 78.6 | 36.8 | 0 | 49.2 | 62.4 | 12.5 | 20.4 | 15.3
